# B1: tRNA (parent)
# chain: GUUCCGUUGGCGUAAUGGUAACGCGUCUCCCUCCUAAGGAGAAGACUGCGGGUUCGAGUCCCGUACGGAACG
# Variants of: B1
# Experiment: yeast fitness, log relative to wild type (ln ratio); higher = fitter; tRNA-Arg(CCU), competitive growth, 37 C, 1 M NaCl
# Method in brief: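 Two independent transformations put a combinatorial tRNA-Arg(CCU) variant library on a HIS3 centromeric plasmid into BY4742 lacking the chromosomal gene. Pools were grown in SC-HIS at 30 °C for 4 generations, then in SC-HIS 1M NaCl at 37 °C for ~6.5 generations (~26.5 h), with three outputs taken per input. Fitness compares a genotype's generations with the wild type's as a natural log ratio. Those generations are OD-scaled log2 output/input frequencies, inverse-variance weighted across replicates, from 125 bp paired-end Illumina counts.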
row,Variant,yeast fitness (ln)
1,C27U A43C C46U C66U C71U,-0.253
2,G1A U2G A43C C66U C71U,-0.257
3,U2G G6U A43C C66A A69G A70U C71U,-0.355
4,U2G A43C C46U A69G A70U C71U,-0.509
5,U2G G6U A43C C66A A70G,-0.137
6,U2G G6A A43C A69G A70G,-0.185
7,U2C G6U C66U A69G A70U C71U,-0.468
8,G1A U2G A43C A69G A70U C71U,-0.54
9,G6A C27U A43C,-0.131
10,G1A U2G G6U C27U C46U A69G C71U,-0.26
11,G6A A43C C46U A70G C71U,-0.207
12,U2G G6U C27U C66A C71U,-0.168
13,G6A A43C C66A A70G,-0.154
14,A43C C46U A69G A70U,-0.133
15,U2G C27U C46U C66A A70U,-0.143
16,U2C G6A C46U A69G A70G C71U,-0.145
17,G1A C27U A69G A70U C71U,-0.421
18,G1A G6U A43C C66U A69G A70U,-0.452
19,G6U C27U A43C C66U,-0.227
20,U2C G6U A43C A70U,-0.118
21,G1A U2G G6U A43C C66U A69G A70G,-0.371

row,Variant,yeast fitness (ln)
1,C46U C66U A69G A70U,-0.0707
2,G1A U2G A69G A70G,-0.118
3,G1A G6A C27U A43C C46U C66U A69G A70G,-0.309
4,U2C G6A A43C C46U C66U A70U C71U,-0.199
5,G1A C27U A43C C66U A69G A70U C71U,-0.505
6,U2C A43C C66A A69G A70G C71U,-0.168
7,G1A G6U C27U C46U A69G A70U,-0.299
8,C46U C66U A69G,-0.104
9,G1A G6A C46U C66U A69G A70G,-0.136
10,U2G G6U A43C A69G A70U C71U,-0.433
11,U2C G6A C27U C66U A70U C71U,-0.212
12,G1A G6A C46U C66U A70G C71U,-0.0284
13,U2C C27U A43C A70U C71U,-0.172
14,G6U C66A A70G C71U,-0.233
15,G1A U2C G6U A43C C46U C66A A70U C71U,-0.425
16,G1A U2G G6U C27U C66U A70U C71U,-0.434
17,U2G G6A C27U A43C C66A A70G C71U,-0.23
18,U2C C27U C66A A70U,-0.0861
19,C46U C66A,-0.0399
20,U2G G6U C27U C46U C66A A70U C71U,-0.143
21,G1A U2G G6U A43C C46U C66U A70U,-0.275

row,Variant,yeast fitness (ln)
1,U2G C27U C46U C66U A69G A70G C71U,-0.245
2,G6A A43C A69G C71U,-0.29
3,U2G G6U C27U A43C C71U,-0.304
4,U2G A43C C46U C66U C71U,-0.2
5,C27U C46U C66U,-0.0577
6,G1A U2C C46U C66U,-0.00756
7,U2G C27U C46U A70G,-0.0813
8,U2C G6U C46U A69G C71U,-0.0672
9,C27U A43C C46U A70G,-0.0288
10,U2C G6U A43C C66U A70G C71U,-0.172
11,G6U C27U C46U A70U C71U,-0.214
12,U2G C27U C66A A69G A70G C71U,-0.247
13,C27U C46U C66A,-0.0465
14,G1A U2G C27U A43C C46U C66U A69G A70U,-0.462
15,G1A U2G G6U A43C C46U A69G A70U C71U,-0.398
16,G1A G6A C46U C71U,-0.109
17,G6U C27U C66A A69G C71U,-0.806
18,U2C G6A A69G A70U,-0.0533
19,A43C C46U C66A A69G A70U,-0.0398
20,G1A U2C G6U C27U C46U C66U C71U,-0.196
21,G6A A43C C66U,-0.0381

row,Variant,yeast fitness (ln)
1,G1A U2G G6U C27U C46U C66U A69G C71U,-0.434
2,C27U A43C C46U C66A A70U,-0.0585
3,G1A U2G G6U C27U,-0.148
4,G6U C46U C66A A69G A70G,-0.00994
5,G1A U2G G6U A69G C71U,-0.224
6,G1A U2G A43C C66A A70G,-0.241
7,U2C C27U A43C C46U C66U A69G A70U,-0.259
8,A43C C66U C71U,-0.206
9,U2G C27U A43C C66A A70G C71U,-0.257
10,G1A U2G A43C C46U C66A A69G A70U,-0.252
11,U2G G6A C27U A43C C66A C71U,-0.2
12,C46U A69G,-0.00396
13,G1A G6U C27U A43C C66U A69G A70U C71U,-0.435
14,U2G G6A A43C C46U C66U A70G C71U,-0.149
15,U2G C27U C46U C66U A69G A70G,-0.187
16,U2G C27U A43C C66A C71U,-0.238
17,G1A U2C A43C C71U,-0.185
18,G1A U2G G6A C27U A69G A70U C71U,-0.526
19,G1A U2C C27U,-0.0512
20,G1A U2C G6U C27U A43C C46U A70U C71U,-0.177
21,G1A U2G G6A C27U A43C C46U C66U A69G A70U,-0.436

# Source: the RNAGym collection of RNA variant scans (doi:10.1038/s41586-018-0170-7)
